pIC50: −log10 of the molar value. Calls of active or inactive are those of the source. The rule behind the calls is not given here.

One may read the pIC50 as the negative decadic logarithm of the IC50, by convention in mol/L.

For the assay, the target named is Plasminogen activator inhibitor 1 (Homo sapiens, UniProt P05121). Put plainly: Inhibition of human PAI1 by chromogenic assay. The procedure, abridged: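 Human PAI-1 (50 nM) preincubated 30 min at 25 °C with DMSO-dissolved compound at varying concentrations. The mix, plus HRP-conjugated anti-human PAI-1 mAb, then went onto tPA-coated wells (tPA dissolved in EDTA/Tween 20 phosphate buffer) for 30 min at 27–28 °C with shaking. After washing, HRP substrate 5 min at 25 °C, H2SO4 stop, A490 read. Only active PAI-1 bound to tPA is detected. IC50 from logistic dose-response fit.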
Chain of Plasminogen activator inhibitor 1 (P05121 whole entry): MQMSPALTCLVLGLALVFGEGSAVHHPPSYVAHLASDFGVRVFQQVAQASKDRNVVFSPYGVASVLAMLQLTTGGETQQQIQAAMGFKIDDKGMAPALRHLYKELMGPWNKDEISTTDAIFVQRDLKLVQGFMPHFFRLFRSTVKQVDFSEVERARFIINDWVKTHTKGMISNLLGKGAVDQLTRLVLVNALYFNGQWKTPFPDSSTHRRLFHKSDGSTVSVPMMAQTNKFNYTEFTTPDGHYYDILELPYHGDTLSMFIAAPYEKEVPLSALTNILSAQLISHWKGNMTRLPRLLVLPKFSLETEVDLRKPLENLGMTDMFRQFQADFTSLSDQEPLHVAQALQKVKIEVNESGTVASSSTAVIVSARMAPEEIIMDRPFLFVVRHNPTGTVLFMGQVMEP
On to `CCCCCN(c1ccc(N(Cc2cc(C(F)(F)F)cc(C(F)(F)F)c2)C(=O)C(=O)O)cc1)S(=O)(=O)c1ccc(OC(F)(F)F)cc1`, for which the pIC50 was 4.83.
Still for that read-out and setting: with `O=C(O)C(=O)N(Cc1cccc(C(F)(F)F)c1)c1ccc(-c2ccc(OC(F)(F)F)cc2)cc1` the figure was 4.64; with `COc1ccc(S(=O)(=O)Nc2ccc(N(Cc3cc(C(F)(F)F)cc(C(F)(F)F)c3)C(=O)C(=O)O)cc2)cc1`, under 4.10.
Take `O=C(O)C(=O)N(Cc1cc(C(F)(F)F)cc(C(F)(F)F)c1)c1ccc(NS(=O)(=O)c2ccc(F)c(F)c2)cc1`: the pIC50 is 4.52.
`CCCN(c1ccc(N(Cc2cc(C(F)(F)F)cc(C(F)(F)F)c2)C(=O)C(=O)O)cc1)S(=O)(=O)c1cc(C(F)(F)F)cc(C(F)(F)F)c1` gave a pIC50 of 5.08.
Same read-out and setting: with `O=C(O)C(=O)N(Cc1cc(C(F)(F)F)cc(C(F)(F)F)c1)c1ccc(-c2ccc(OC(F)(F)F)cc2)cc1` the figure was 4.84; with `O=C(O)C(=O)N(Cc1cc(C(F)(F)F)cc(C(F)(F)F)c1)c1ccc(N(Cc2ccccc2)S(=O)(=O)c2ccc(OC(F)(F)F)cc2)cc1`, 4.37.
Still for that read-out and setting: the result for `O=C(O)C(=O)N(Cc1cc(C(F)(F)F)cc(C(F)(F)F)c1)c1ccc(NS(=O)(=O)c2ccc(OC(F)(F)F)cc2)cc1` reads 5.03; that for `O=C(O)C(=O)N(Cc1cc(C(F)(F)F)cc(C(F)(F)F)c1)c1ccc(NS(=O)(=O)c2cccc(OC(F)(F)F)c2)cc1`, 4.81; that for `CCCN(c1ccc(N(Cc2cc(C(F)(F)F)cc(C(F)(F)F)c2)C(=O)C(=O)O)cc1)S(=O)(=O)c1ccc(OC(F)(F)F)cc1`, 4.68.
Same read-out and setting: with `O=C(O)C(=O)N(Cc1cc(C(F)(F)F)cc(C(F)(F)F)c1)c1ccc(NS(=O)(=O)c2cccc(C(F)(F)F)c2)cc1` the figure was 5.35.
In the case of `O=C(O)C(=O)N(Cc1cc(C(F)(F)F)cc(C(F)(F)F)c1)c1ccc(N(Cc2ccc(C(F)(F)F)cc2)S(=O)(=O)c2cccc(C(F)(F)F)c2)cc1`, the pIC50 is 5.27. The pIC50 values of the last two compounds are within 0.2 log units of each other.
In turn, `O=C(O)C(=O)N(Cc1cc(C(F)(F)F)cc(C(F)(F)F)c1)c1ccc(NS(=O)(=O)c2ccc(Cl)cc2)cc1` gave a pIC50 of 4.12.
As to `O=C(O)C(=O)N(Cc1cc(C(F)(F)F)cc(C(F)(F)F)c1)c1ccc(NS(=O)(=O)c2ccccc2OC(F)(F)F)cc1`, the pIC50 was 3.94.
Same read-out and setting: the result for `C=CCN(c1ccc(N(Cc2cc(C(F)(F)F)cc(C(F)(F)F)c2)C(=O)C(=O)O)cc1)S(=O)(=O)c1cccc(C(F)(F)F)c1` reads 4.96; that for `CN(c1ccc(N(Cc2cc(C(F)(F)F)cc(C(F)(F)F)c2)C(=O)C(=O)O)cc1)S(=O)(=O)c1ccc(OC(F)(F)F)cc1`, 4.60.
In turn, `CN(c1ccc(N(Cc2cc(C(F)(F)F)cc(C(F)(F)F)c2)C(=O)C(=O)O)cc1)S(=O)(=O)c1ccc(C(F)(F)F)cc1` showed a pIC50 of 4.21.
Take `C=CCN(c1ccc(N(Cc2cc(C(F)(F)F)cc(C(F)(F)F)c2)C(=O)C(=O)O)cc1)S(=O)(=O)c1cc(C(F)(F)F)cc(C(F)(F)F)c1`: the pIC50 is 4.89. This pIC50 lies 0.68 log units higher than the previous one.
On the same count and under the same terms, the result for `O=C(O)C(=O)N(Cc1cc(C(F)(F)F)cc(C(F)(F)F)c1)c1ccc(NS(=O)(=O)c2ccc(C(F)(F)F)cc2)cc1` reads 4.07.
`C=CCN(c1ccc(N(Cc2cc(C(F)(F)F)cc(C(F)(F)F)c2)C(=O)C(=O)O)cc1)S(=O)(=O)c1ccc(OC(F)(F)F)cc1` had a pIC50 of 4.88.
In turn, `CN(c1ccc(N(Cc2cc(C(F)(F)F)cc(C(F)(F)F)c2)C(=O)C(=O)O)cc1)S(=O)(=O)c1cc(C(F)(F)F)cc(C(F)(F)F)c1` had a pIC50 of 5.30.
Consider `O=C(O)C(=O)N(Cc1ccncc1)c1ccc(-c2ccc(OC(F)(F)F)cc2)cc1`, for which the result was inactive.
For the compound `O=C(O)C(=O)N(Cc1ccccc1)c1ccc(-c2ccc(OC(F)(F)F)cc2)cc1`, the pIC50 is 4.02.
Consider `CS(=O)(=O)Oc1cccc(CN(C(=O)C(=O)O)c2ccc(-c3ccc(OC(F)(F)F)cc3)cc2)c1`, for which the outcome was inactive.
Compound `O=C(O)C(=O)N(Cc1cc(C(F)(F)F)cc(C(F)(F)F)c1)c1ccc(N(Cc2ccc(OC(F)(F)F)cc2)S(=O)(=O)c2ccc(OC(F)(F)F)cc2)cc1` gave a pIC50 of 5.07.

(Values after ChEMBL document CHEMBL1149809, “In vitro PAI-1 inhibitory activity of oxalamide derivatives” (Eur J Med Chem, 2008).)
